Data: ChEMBL document CHEMBL5113523, “Discovery of Cyclic Peptide Inhibitors Targeting PD-L1 for Cancer Immunotherapy” (J Med Chem, 2022)
Activity calls are given as the source filed them. No cut-off for these calls is given here. Bridge positions count the residues as written; N and C are the ends. Peptide text beside a SMILES is read from it.

What was measured:
[1] = target: T1, Programmed cell death protein 1/Programmed cell death 1 ligand 1 (Homo sapiens, UniProt Q9NZQ7); test: Inhibition of human recombinant PD-1/PD-L1 interaction preincubated with compound for 2 hrs followed by PD-1 protein addition and measured after 1.5 hrs by inhibitor screening ELISA assay pair kit method; type: protein-complex assay
Procedure, shortened: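 Plates coated with 100 ng recombinant human PD-L1 at 4°C for 16 h, washed with PBS pH 7.2-7.4, then blocked with 2% BSA for 1.5 h at 37°C. Peptides added at set concentrations for 2 h at 37°C, then biotinylated PD-1 for 1.5 h. Detection with streptavidin-HRP and chromogenic substrate, stopped with 2N H2SO4. A450 referenced to 540 nm. Mean ± SD, n = 3.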

CT26 [2] = test: Antitumor activity against mouse CT26 cells implanted in BALB/c mouse syngeneic model at 0.5 mg/kg, ip administered daily starting from day 10 post inoculation and measured on day 18; type: functional, organism-based; conditions: time 9.0 day
Procedure, shortened: (§1)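 Balb/c mice (4 male + 4 female per group) implanted subcutaneously in right flank with ~1×10^6 CT26 cells; treatment began when tumors reached 200-250 mm3. Daily intraperitoneal dosing days 10–18, saline vehicle control group. Caliper volume = 1/2 × length × width2. TGI (%) = [1 − RTV treated/RTV control] × 100, RTV = day-18 volume / day-10 volume.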

[3] = target: Programmed cell death 1 ligand 1 (Homo sapiens) (UniProt Q9NZQ7); test: Binding affinity to PD-L1 overexpressing in human DU-145 cells at 25 to 100 nM incubated for 1 hr by flow cytometry analysis; type: cell-based; conditions: dose 25-100 nM
Procedure, shortened: (§2)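 Cells detached with enzyme-free dissociation buffer, suspended in PBS at 1×10^6 cells/mL, incubated with Cy5-labelled peptide at various concentrations for 1 h at 37 °C under slow rotation. Cells spun at 300g for 10 min, washed, resuspended in PBS and read by flow cytometry. PD-L1 knockout MDA-MB-231 served as the negative cell line. Mean ± SD, n = 3.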

[4] = Stability of the compound in 50% human serum assessed as half life measured upto 200 mins by LC-MS/MS analysis; type: ADME, cell-free
Procedure, shortened: (§3)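 Peptide incubated in 50% human serum at 37 °C. Aliquots taken at set time points up to 3 h and the intact peptide quantified by LC-MS/MS. Mean ± SD, n = 3.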

[5] = Stability of the compound in human serum assessed as compound remaining measured after 3 hrs by LC-MS/MS analysis relative to control; type: ADME, cell-free; conditions: read-out: Stability; procedure, shortened: as §3
[6] = target: T1, Programmed cell death protein 1/Programmed cell death 1 ligand 1; test: Inhibition of human PD-1/PD-L1 interaction by surface plasmon resonance analysis; type: protein-complex assay
Procedure, shortened: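 Competitive SPR with PD-1 immobilised on the chip. Various peptide concentrations were preincubated with human PD-L1 in running buffer, then injected. PD-L1 alone was injected as the control. Blocking was taken from the drop in SPR response relative to that control. Mean ± SD, n = 3.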

[7] = Production against apoptosis in human PBMC cells cocultured with DU-145 cells assessed as increase in IFNgamma level in CD8+ T cell at 10 uM measured after 24 hrs by FACScalibur flow cytometry (reference value: 1.3%); type: functional
[8] = Production against apoptosis in human PBMC cells cocultured with DU-145 cells assessed as reduction in apoptosis of T cells at 10 uM measured after 24 hrs by annexin V-FITC/PI staining based FACScalibur flow cytometry (reference value: 24.5%); type: functional; set-up: scale not given: the % may be the effect or the level left
[9] = target: Programmed cell death 1 ligand 1 (Homo sapiens) (UniProt Q9NZQ7); test: Binding affinity to PD-L1 overexpressing in human MDA-MB-231 cells at 25 to 100 nM incubated for 1 hr by flow cytometry analysis; type: cell-based; conditions: dose 25-100 nM; procedure, shortened: as §2
[10] = target: Programmed cell death 1 ligand 1 (Homo sapiens) (UniProt Q9NZQ7); test: Binding affinity to PD-L1 deficient in human MCF7 cells at 25 to 100 nM incubated for 1 hr by flow cytometry analysis; type: cell-based; conditions: dose 25-100 nM
[11] = Production against apoptosis in human PBMC cells cocultured with DU-145 cells assessed as increase in IFNgamma level in CD4+ T cell at 10 uM measured after 24 hrs by FACScalibur flow cytometry (reference value: 1.3%); type: functional
[12] = target: Programmed cell death protein 1/Programmed cell death 1 ligand 1 (Mus musculus, UniProt Q9EP73); test: Inhibition of mouse recombinant PD-1/PD-L1 interaction preincubated with compound for 2 hrs followed by PD-1 protein addition and measured after 1.5 hrs by inhibitor screening ELISA assay pair kit method; type: protein-complex assay
Procedure, shortened: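 Plate-based ELISA. Mouse PD-L1 (100 ng) coated for 16 h at 4 °C, then blocked with 2% BSA for 1.5 h at 37 °C. Peptide added for 2 h at 37 °C, then biotinylated mouse PD-1 for 1.5 h. Detection with streptavidin-HRP and chromogenic substrate, stopped with 2N H2SO4; OD450 referenced to OD540. IC50 determined; mean ± SD, n = 3.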

CT26 [13] = test: Antitumor activity against mouse CT26 cells implanted in BALB/c mouse syngeneic model assessed as tumor growth inhibition at 0.5 mg/kg, ip administered daily starting from day 10 post inoculation and measured on day 18 (reference value: 0%); type: functional; conditions: CT26, 216 h, time 9 day, read-out: TGI; procedure, shortened: as §1
Homo sapiens = species: Homo sapiens; test: Antiproliferative activity against human DU-145 cells cocultured with PBMC cells at 10 uM incubated for 24 hrs by CellTiter-Glo luminescent cell viability assay; type: functional, cell-based
[14] = Toxicity in BALB/c syngenic mouse bearing CT26 cells assessed as improvement in animal survival at 0.5 mg/kg, ip administered daily starting from day 10 post inoculation and measured on day 18; type: organism-based; conditions: in vivo, 216 h, time 9 day
Procedure, shortened: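 Male and female Balb/c mice (4 of each per group) with about 1×10^6 CT26 cells implanted subcutaneously in the right flank. Grouped when tumours reached 200-250 mm3. Dosed 0.5 mg/kg i.p. daily from day 10 to day 18; saline i.p. as negative control. Caliper volume = 1/2 × length × width². Survival curves recorded.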

[15] = Stability of the compound in human serum assessed as drug degradation measured after 3 hrs by LC-MS/MS analysis; type: ADME, cell-free; procedure, shortened: as §3

T1 sequence (Q15116 whole entry): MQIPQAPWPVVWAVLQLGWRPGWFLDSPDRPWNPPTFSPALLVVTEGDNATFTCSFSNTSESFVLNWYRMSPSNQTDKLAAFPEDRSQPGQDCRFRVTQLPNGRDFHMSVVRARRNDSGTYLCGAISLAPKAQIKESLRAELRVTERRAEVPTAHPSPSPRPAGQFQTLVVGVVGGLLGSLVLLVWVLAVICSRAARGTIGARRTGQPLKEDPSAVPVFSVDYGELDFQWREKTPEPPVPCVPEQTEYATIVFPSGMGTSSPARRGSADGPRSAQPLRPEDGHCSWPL
T1 sequence (Q9NZQ7 whole entry): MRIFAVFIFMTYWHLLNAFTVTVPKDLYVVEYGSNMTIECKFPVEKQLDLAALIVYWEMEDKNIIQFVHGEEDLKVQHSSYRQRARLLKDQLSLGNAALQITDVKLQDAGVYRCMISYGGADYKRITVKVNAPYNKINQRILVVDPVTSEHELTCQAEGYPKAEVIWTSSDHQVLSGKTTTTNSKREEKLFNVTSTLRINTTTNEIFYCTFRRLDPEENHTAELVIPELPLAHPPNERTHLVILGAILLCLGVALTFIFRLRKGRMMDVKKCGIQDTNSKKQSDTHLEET
Sequence of Programmed cell death protein 1/Programmed cell death 1 ligand 1 (Mus musculus, UniProt Q9EP73) (Q9EP73 whole entry): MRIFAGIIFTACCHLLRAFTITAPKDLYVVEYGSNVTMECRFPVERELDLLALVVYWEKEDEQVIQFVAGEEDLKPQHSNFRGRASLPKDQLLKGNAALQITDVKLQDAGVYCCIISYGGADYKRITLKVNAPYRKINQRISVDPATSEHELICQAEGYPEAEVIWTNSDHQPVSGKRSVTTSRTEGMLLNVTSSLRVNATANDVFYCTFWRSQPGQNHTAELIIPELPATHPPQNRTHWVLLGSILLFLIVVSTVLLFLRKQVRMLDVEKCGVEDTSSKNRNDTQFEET
Sequence of Programmed cell death protein 1/Programmed cell death 1 ligand 1 (Mus musculus, UniProt Q9EP73) (Q02242 whole entry, further chain): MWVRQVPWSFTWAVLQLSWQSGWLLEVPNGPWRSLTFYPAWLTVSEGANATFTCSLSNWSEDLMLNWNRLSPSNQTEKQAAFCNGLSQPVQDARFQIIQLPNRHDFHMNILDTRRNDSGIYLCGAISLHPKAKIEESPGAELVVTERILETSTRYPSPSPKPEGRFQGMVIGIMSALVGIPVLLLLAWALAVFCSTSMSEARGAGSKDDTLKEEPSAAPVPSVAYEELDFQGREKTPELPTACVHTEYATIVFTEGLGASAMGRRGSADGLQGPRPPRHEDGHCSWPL
Sequence of Programmed cell death 1 ligand 1 (Homo sapiens) (Q9NZQ7 whole entry): as the sequence (Q9NZQ7 whole entry) above

Compound	IC50 [1] [nM]	Activity (CT26 [2])	Activity [3]	half-life [4] [min]	remaining at 3 h [5] [%]	IC50 [6] [nM]	Activity [7] [%]	Activity [8] [%]	Activity [9]	Activity [10]	Activity [11] [%]	IC50 [12] [nM]	inhibition in vivo at 0.5 mg/kg (CT26 [13]) [%]	Activity (Homo sapiens)	Activity [14]	Drug degradation [15]
CC(=O)N[C@H]1CSSC[C@@H](C(=O)N[C@@H](Cc2c[nH]c3ccccc23)C(=O)N[C@@H](CC(N)=O)C(=O)N[C@@H](CC(C)C)C(=O)N[C@@H](CC(N)=O)C(=O)N[C@H](C(N)=O)[C@@H](C)O)NC(=O)[C@H](Cc2ccc(O)cc2)NC(=O)[C@H](Cc2ccc(O)cc2)NC(=O)[C@H](CO)NC(=O)[C@H](CCCNC(=N)N)NC(=O)[C@H](Cc2c[nH]cn2)NC1=O (Ac-CHRSYYCWNLNT-NH2; disulfide 1-7)	440	Active	Active	70.8	25	143	1.5	10.6	Active	Active	1.3	464	33	Active	Toxic	–
CC(=O)N[C@H]1CSSC[C@@H](C(N)=O)NC(=O)[C@H](CC(N)=O)NC(=O)[C@H](CC(C)C)NC(=O)[C@H](CC(N)=O)NC(=O)[C@H](Cc2c[nH]c3ccccc23)NC(=O)[C@H]([C@@H](C)O)NC(=O)[C@H](Cc2ccc(O)cc2)NC(=O)[C@H](Cc2ccc(O)cc2)NC(=O)[C@H](CO)NC(=O)[C@H](CCCNC(=N)N)NC(=O)[C@H](Cc2c[nH]cn2)NC1=O (Ac-CHRSYYTWNLNC-NH2; disulfide 1-12)	180	Active	Active	38.1	–	119	1.7	12.2	Active	Active	1.5	552	60.6	Active	Toxic	–
H-WHRSYYTWNLNT-OH	–	–	Active	–	–	–	1.4	14.5	Active	Active	1.5	4280	16.3	–	Non-Toxic	Active
